Results as given in ChEMBL document CHEMBL1152993, “Telithromycin and quinupristin-dalfopristin induce delayed death in Plasmodium falciparum” (Antimicrob Agents Chemother, 2008).
≈ marks a conversion by molar mass, not a printed value. Calls of active or inactive are those of the source. The calls are words filed in the database; no cut-off is given here.

Tests used:
Plasmodium falciparum [1] = assay: Antiplasmodial activity after 120 hrs against Plasmodium falciparum 3D7 as Malstat LDH activity; assay type: functional, organism-based; conditions: for IC50: 3D7, 120 h
Outline: (§1)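 Synchronized ring-stage 3D7 plated at 1% parasitemia. Drugs tested at 1 nM to 100 μM, dissolved in DMSO or water; 0.5% DMSO was the negative control. Cultures kept 48, 72, 96 or 120 h, with medium changed at day 3. Viability read by Malstat parasite lactate dehydrogenase activity. IC50 reported as mean ± SEM.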

Plasmodium falciparum [2] = assay: Antiplasmodial activity after 48 hrs against Plasmodium falciparum 3D7 as Malstat LDH activity; assay type: functional, organism-based; conditions: for IC50: 3D7, 48 h; outline: as §1
Plasmodium falciparum [3] = assay: Antiplasmodial activity after 72 hrs against Plasmodium falciparum 3D7 as Malstat LDH activity; assay type: functional, organism-based; conditions: for IC50: 3D7, 72 h; outline: as §1
Plasmodium falciparum [4] = assay: Antiplasmodial activity after 96 hrs against Plasmodium falciparum 3D7 as Malstat LDH activity; assay type: functional, organism-based; conditions: for IC50: 3D7, 96 h; outline: as §1
Plasmodium falciparum [5] = assay: Antiplasmodial activity against Plasmodium falciparum 3D7 assessed as multiple-nuclei schizont arrest at IC50 after 96 hrs by transmission electron microscopy; assay type: functional, organism-based
Outline: (§2)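 Cultures exposed to drug at the 96-h IC50 and collected after 96 h of treatment. Fixed in 1% glutaraldehyde and 4% paraformaldehyde in PBS, then processed for transmission electron microscopy to assess schizont stage and morphology. Untreated parasites served as comparison.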

Plasmodium falciparum [6] = assay: Antiplasmodial activity against Plasmodium falciparum 3D7 as early schizont maturation arrest at IC50 after 48-120 hrs by giemsa stain; assay type: functional, organism-based
Outline: (§3)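 Synchronized 3D7 cultures exposed to drug at the 96-h IC50 over three life cycles, with 0.5% DMSO as untreated control. Giemsa smears were taken at 48, 72, 96 and 120 h, and developmental stages were counted at each time point.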

Plasmodium falciparum [7] = assay: Relative activity against Plasmodium falciparum 3D7 as IC50 ratio after 48 and 96 hrs; assay type: functional
Plasmodium falciparum [8] = assay: Antiplasmodial activity against Plasmodium falciparum 3D7 as late trophozoite to early schizont arrest at IC50 after 48-120 hrs by giemsa stain; assay type: functional, organism-based; outline: as §3
[9] = Cmax in human at 12 mg/kg administered as single oral dose; assay type: ADME, organism-based; parameters: dose 12 mg/kg, route oral; conditions: in vivo
Plasmodium falciparum [10] = assay: Antiplasmodial activity against Plasmodium falciparum 3D7 as delayed first replication cycle at IC50 after 48-120 hrs by giemsa stain; assay type: functional; outline: as §3
Plasmodium falciparum [11] = assay: Antiplasmodial activity against Plasmodium falciparum 3D7 as 2xnuclei schizont arrest at IC50 after 96 hrs by transmission electron microscopy; assay type: functional, organism-based; outline: as §2
Plasmodium falciparum [12] = assay: Antiplasmodial activity against Plasmodium falciparum 3D7 as delayed maturation in first replication and early second cycle arrest at IC50; assay type: functional, organism-based; outline: as §3
Plasmodium falciparum [13] = assay: Antiplasmodial activity as ED50 against parasite growth after 48 hrs for Plasmodium falciparum 3D7; assay type: functional, organism-based; conditions: 3D7, 48 h; outline: as §1
Plasmodium falciparum [14] = assay: Antiplasmodial activity as ED50 against parasite growth after 96 hrs for Plasmodium falciparum 3D7; assay type: functional, organism-based; conditions: 3D7, 96 h; outline: as §1

IC50 (Plasmodium falciparum [1])	IC50 (Plasmodium falciparum [2])	IC50 (Plasmodium falciparum [3])	IC50 (Plasmodium falciparum [4])	Cmax [9]	Compound	Activity (Plasmodium falciparum [1])	Activity (Plasmodium falciparum [2])	Activity (Plasmodium falciparum [3])	Activity (Plasmodium falciparum [4])	Activity (Plasmodium falciparum [5])	Activity (Plasmodium falciparum [6])	Ratio IC50 (Plasmodium falciparum [7])	Activity (Plasmodium falciparum [8])	Activity (Plasmodium falciparum [10])	Activity (Plasmodium falciparum [11])	Activity (Plasmodium falciparum [12])	IC50 (Plasmodium falciparum [13])	IC50 (Plasmodium falciparum [14])
–	–	–	–	–	CC(=O)NC[C@H]1CN(c2ccc(N3CCOCC3)c(F)c2)C(=O)O1	inactive	inactive	inactive	inactive	–	–	–	–	–	–	–	–	–
410 nM	9040 nM	4570 nM	940 nM	–	CC[C@H]1OC(=O)[C@H](C)[C@@H](O[C@H]2C[C@@](C)(OC)[C@@H](O)[C@H](C)O2)[C@H](C)[C@@H](O[C@@H]2O[C@H](C)C[C@H](N(C)C)[C@H]2O)[C@](C)(O)C[C@@H](C)CN(C)[C@H](C)[C@@H](O)[C@]1(C)O [AZITHROMYCIN]	–	–	–	–	Active	Active	10	–	–	–	–	–	–
120 nM	5420 nM	1490 nM	720 nM	–	C[C@H]1c2cccc(O)c2C(=O)C2=C(O)[C@]3(O)C(=O)C(C(N)=O)=C(O)[C@@H](N(C)C)[C@@H]3[C@@H](O)[C@@H]21.O [DOXYCYCLINE]	–	–	–	–	Active	Active	10	–	–	–	–	–	–
440 nM	8080 nM	1040 nM	280 nM	1900 ng/mL	CC[C@H]1OC(=O)[C@H](C)C(=O)[C@H](C)[C@@H](O[C@@H]2O[C@H](C)C[C@H](N(C)C)[C@H]2O)[C@](C)(OC)C[C@@H](C)C(=O)[C@H](C)[C@H]2N(CCCCn3cnc(-c4cccnc4)c3)C(=O)O[C@]12C [TELITHROMYCIN]	–	–	–	–	–	–	–	Active	5 h	Active	Active	6.56 µg/mL (≈ 8.08 µM)	0.23 µg/mL (≈ 0.283 µM)
